Data published in ChEMBL document CHEMBL4364301 (Eur J Med Chem, 2019).

Columns and labels:
Assay type in all cases: functional
VCaP = test: Antiproliferative activity against human VCaP cells assessed as reduction in cell growth incubated for 96 hrs by propidium iodide based 2D monolayer assay
Method in brief: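 VCaP cells in RPMI 1640 with 10% FCS at 37 °C, 5% CO2, seeded 4,000–20,000 cells/well and left 24 h before dosing. Compounds from DMSO stocks were diluted in half-log steps in medium, 10 concentrations 0.0032–100 μM, triplicate wells, max 0.3% DMSO. After 96 h, cells were washed, stained with 7 μg/ml propidium iodide plus 0.1% Triton X-100 for 1–2 h at room temperature, and fluorescence read at ex 530/em 620 nm.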

DU-145 = test: Antiproliferative activity against human DU145 cells assessed as reduction in cell growth incubated for 96 hrs by propidium iodide based 2D monolayer assay; conditions: DU-145, 96 h
Method in brief: (§1)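 After 24 h recovery, compound in medium or medium alone (control wells) was added at 10 half-log concentrations from 0.0032 to 100 µM, in triplicate, with at most 0.3% DMSO. After 96 h, wells were PBS-washed, stained with 7 µg/ml PI and 0.1% Triton X-100, and fluorescence read at 530/620 nm. IC50 came from a 4-parameter fit, geometric mean.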

CWR22R = test: Antiproliferative activity against human 22Rv1 cells assessed as reduction in cell growth incubated for 96 hrs by propidium iodide based 2D monolayer assay; conditions: 22Rv1, 96 h; method in brief: as §1
LNCaP = test: Antiproliferative activity against human LNCAP cells assessed as reduction in cell growth incubated for 96 hrs by propidium iodide based 2D monolayer assay; method in brief: as §1

| SMILES | IC50 (VCaP) [µM] | IC50 (DU-145) [µM] | IC50 (CWR22R) [µM] | IC50 (LNCaP) [µM] |
| --- | --- | --- | --- | --- |
| CC1(C)C(=O)N(c2cccc(S(F)(F)(F)(F)F)c2)C(=S)N1c1ccc(C(F)(F)F)cc1 | 54.2 | 39.8 | 22.4 | 5.2 |
| CC1(C)C(=O)N(c2ccc([N+](=O)[O-])c(C(F)(F)F)c2)C(=S)N1c1cccc(S(F)(F)(F)(F)F)c1 | 100 | 100 | 100 | 100 |
| CC1(C)C(=O)N(c2ccc([N+](=O)[O-])c(C(F)(F)F)c2)C(=S)N1c1ccc(S(F)(F)(F)(F)F)cc1 | 100 | 100 | 100 | 13 |
| CC1(C)C(=O)N(c2ccc([N+](=O)[O-])cc2C(F)(F)F)C(=S)N1c1ccc(S(F)(F)(F)(F)F)cc1 | 100 | 100 | 100 | 100 |
| CC1(C)C(=O)N(c2ccc(C#N)c(C(F)(F)F)c2)C(=S)N1c1cccc(S(F)(F)(F)(F)F)c1 | 100 | 100 | 100 | 6.9 |
| CNC(=O)c1ccc(N2C(=S)N(c3cccc(S(F)(F)(F)(F)F)c3)C(=O)C2(C)C)cc1F | 55.8 | 51.1 | 37.3 | 25.1 |
| CC(O)(CSc1cc(C(F)(F)F)cc(C(F)(F)F)c1)C(=O)Nc1cccc(S(F)(F)(F)(F)F)c1 (stereo not given) | 4 | 9.4 | 4.4 | 4.8 |
| CC1(C)C(=O)N(c2ccc(S(F)(F)(F)(F)F)cc2)C(=S)N1c1cccc(C(F)(F)F)c1 | 100 | 100 | 59.6 | 8.8 |
| CC1(C)C(=O)N(c2ccc(S(F)(F)(F)(F)F)cc2)C(=S)N1c1ccc(C(F)(F)F)cc1 | 100 | 100 | 100 | 47.4 |
| CNC(=O)c1ccc(N2C(=S)N(c3ccc(S(F)(F)(F)(F)F)cc3)C(=O)C2(C)C)cc1F | 31.6 | 41.6 | 32.1 | 23 |
| CC1(C)C(=O)N(c2ccc([N+](=O)[O-])cc2C(F)(F)F)C(=S)N1c1cccc(S(F)(F)(F)(F)F)c1 | 100 | 100 | 43.9 | 5.3 |
| CC(O)(CSc1cccc(C(F)(F)F)c1)C(=O)Nc1cccc(S(F)(F)(F)(F)F)c1 (racemic) | 20.2 | 19.1 | 12.9 | 12.7 |
| CC(O)(CSc1ccc(S(F)(F)(F)(F)F)cc1)C(=O)Nc1cccc(S(F)(F)(F)(F)F)c1 (racemic) | 24.1 | 24.8 | 13.1 | 12.7 |
| CC(O)(CSc1ccccc1C(F)(F)F)C(=O)Nc1ccc(S(F)(F)(F)(F)F)cc1 (racemic) | 21 | 15.8 | 13.2 | 12.3 |
| CC(O)(CSc1ccc(S(F)(F)(F)(F)F)cc1)C(=O)Nc1ccc([N+](=O)[O-])c(C(F)(F)F)c1 (racemic) | 10.1 | 13.9 | 9.2 | 8.7 |
| CC(O)(COc1ccc(S(F)(F)(F)(F)F)cc1)C(=O)Nc1ccc(C#N)cc1C(F)(F)F (racemic) | 25.5 | 16 | 14.7 | 12.3 |
| CC(O)(CSc1cccc(S(F)(F)(F)(F)F)c1)C(=O)Nc1ccc(C#N)cc1C(F)(F)F (racemic) | 30.8 | 37.4 | 21.6 | 17.6 |
| CC(O)(CSc1ccc(C(F)(F)F)cc1)C(=O)Nc1ccc(S(F)(F)(F)(F)F)cc1 (racemic) | 24.8 | 28.8 | 14.8 | 17 |
| CC(O)(CSc1ccc(OC(F)(F)F)cc1)C(=O)Nc1cccc(S(F)(F)(F)(F)F)c1 (racemic) | 28.5 | 24.7 | 17 | 10.3 |
| CC(O)(CSc1ccccc1OC(F)(F)F)C(=O)Nc1ccc(S(F)(F)(F)(F)F)cc1 (racemic) | 10.1 | 29 | 15 | 10.6 |
| CC(O)(CSc1cccc(C(F)(F)F)c1)C(=O)Nc1ccc(S(F)(F)(F)(F)F)cc1 (racemic) | 18.8 | 26.2 | 23.4 | 18.3 |
| CC(O)(CSc1cccc(S(F)(F)(F)(F)F)c1)C(=O)Nc1ccc([N+](=O)[O-])c(C(F)(F)F)c1 (racemic) | 9.8 | 13.9 | 8.8 | 8.6 |
| CC(O)(CSc1ccc(F)cc1)C(=O)Nc1ccc(S(F)(F)(F)(F)F)cc1 (racemic) | 23 | 25.4 | 13.5 | 12.5 |

| SMILES | IC50 (VCaP) [µM] | IC50 (DU-145) [µM] | IC50 (CWR22R) [µM] | IC50 (LNCaP) [µM] |
| --- | --- | --- | --- | --- |
| CC(O)(CSc1ccc(C(F)(F)F)cc1)C(=O)Nc1cccc(S(F)(F)(F)(F)F)c1 (racemic) | 27.3 | 27.2 | 26.9 | 17.5 |
| CC(O)(CSc1ccccc1OC(F)(F)F)C(=O)Nc1cccc(S(F)(F)(F)(F)F)c1 (racemic) | 12.6 | 17.5 | 13.9 | 10 |
| CC(O)(CSc1ccc(C(F)(F)F)cn1)C(=O)Nc1ccc(S(F)(F)(F)(F)F)cc1 (racemic) | 19 | 30.7 | 20 | 12.3 |
| CC(O)(COc1ccc(S(F)(F)(F)(F)F)cc1)C(=O)Nc1ccc([N+](=O)[O-])c(C(F)(F)F)c1 (racemic) | 100 | 21.2 | 14.1 | 100 |
| CC(O)(CSc1ccc(S(F)(F)(F)(F)F)cc1)C(=O)Nc1ccc([N+](=O)[O-])cc1C(F)(F)F (racemic) | 26.3 | 14.5 | 13.1 | 10.3 |
| CC(O)(COc1ccc(S(F)(F)(F)(F)F)cc1)C(=O)Nc1ccc([N+](=O)[O-])cc1C(F)(F)F (racemic) | 26.1 | 15.4 | 17.1 | 14.8 |
| CC(O)(CSc1ccc(S(F)(F)(F)(F)F)cc1)C(=O)Nc1ccc(C#N)cc1C(F)(F)F (racemic) | 20.5 | 17.7 | 13.2 | 15.1 |
| CC(O)(CSc1cccc(OC(F)(F)F)c1)C(=O)Nc1ccc(S(F)(F)(F)(F)F)cc1 (racemic) | 13.8 | 23.8 | 14 | 12.8 |
| CC(O)(CSc1cccc(S(F)(F)(F)(F)F)c1)C(=O)Nc1ccc([N+](=O)[O-])cc1C(F)(F)F (racemic) | 28.8 | 18.9 | 17.5 | 12.7 |
| CC(O)(CSc1cccc(S(F)(F)(F)(F)F)c1)C(=O)Nc1ccc(C#N)c(C(F)(F)F)c1 (racemic) | 31.7 | 32.7 | 20.4 | 14.5 |
| CC(O)(CSc1ccc(OC(F)(F)F)cc1)C(=O)Nc1ccc(S(F)(F)(F)(F)F)cc1 (racemic) | 16 | 12.5 | 14.9 | 16.1 |
| CC(O)(COc1ccc(S(F)(F)(F)(F)F)cc1)C(=O)Nc1ccc(C#N)c(C(F)(F)F)c1 (racemic) | 30.1 | 25.5 | 28.2 | 11.5 |
| CC(O)(CSc1cccc(S(F)(F)(F)(F)F)c1)C(=O)Nc1ccc(S(F)(F)(F)(F)F)cc1 (racemic) | 28.2 | 17.3 | 17.7 | 25 |
| CC(O)(COc1cccc(S(F)(F)(F)(F)F)c1)C(=O)Nc1ccc(C#N)c(C(F)(F)F)c1 (racemic) | 8 | 16 | 10.7 | 9.8 |
| CC(O)(CSc1ccc(S(F)(F)(F)(F)F)cc1)C(=O)Nc1ccc(S(F)(F)(F)(F)F)cc1 (racemic) | 28 | 22.3 | 24.4 | 18.3 |
| CC(O)(CSc1cccc(OC(F)(F)F)c1)C(=O)Nc1cccc(S(F)(F)(F)(F)F)c1 (racemic) | 17.5 | 25 | 18.7 | 10.9 |
| CC(O)(CSc1cc(C(F)(F)F)cc(C(F)(F)F)c1)C(=O)Nc1ccc(S(F)(F)(F)(F)F)cc1 (racemic) | 19.4 | 29.7 | 15.8 | 17.6 |
| CC(O)(CSc1ccccc1C(F)(F)F)C(=O)Nc1cccc(S(F)(F)(F)(F)F)c1 (racemic) | 21 | 15.8 | 13.2 | 12.3 |
| CC(O)(CSc1cccc(S(F)(F)(F)(F)F)c1)C(=O)Nc1cccc(S(F)(F)(F)(F)F)c1 (racemic) | 29 | 30.3 | 17.2 | 12.9 |
| CC(O)(COc1cccc(S(F)(F)(F)(F)F)c1)C(=O)Nc1ccc(C#N)cc1C(F)(F)F (racemic) | 10.3 | 16.3 | 11.6 | 9.9 |
| CC(O)(CSc1ccc(S(F)(F)(F)(F)F)cc1)C(=O)Nc1ccc(C#N)c(C(F)(F)F)c1 (racemic) | 30.2 | 27.9 | 18.1 | 16.9 |
| CC(O)(CSc1ccc(F)cc1)C(=O)Nc1cccc(S(F)(F)(F)(F)F)c1 (racemic) | 21.9 | 38.5 | 30.2 | 26.9 |
